{"source": "ChEMBL document CHEMBL1124588", "about": "“Synthesis and evaluation of N,N-di-n-propyltetrahydrobenz[f]indol-7-amine and related congeners as dopaminergic agonists” (J Med Chem, 1989)", "key": {"[1]": {"biological_target": "D(2) dopamine receptor (Rattus norvegicus) (UniProt P61169)", "sequence (P61169 whole entry)": "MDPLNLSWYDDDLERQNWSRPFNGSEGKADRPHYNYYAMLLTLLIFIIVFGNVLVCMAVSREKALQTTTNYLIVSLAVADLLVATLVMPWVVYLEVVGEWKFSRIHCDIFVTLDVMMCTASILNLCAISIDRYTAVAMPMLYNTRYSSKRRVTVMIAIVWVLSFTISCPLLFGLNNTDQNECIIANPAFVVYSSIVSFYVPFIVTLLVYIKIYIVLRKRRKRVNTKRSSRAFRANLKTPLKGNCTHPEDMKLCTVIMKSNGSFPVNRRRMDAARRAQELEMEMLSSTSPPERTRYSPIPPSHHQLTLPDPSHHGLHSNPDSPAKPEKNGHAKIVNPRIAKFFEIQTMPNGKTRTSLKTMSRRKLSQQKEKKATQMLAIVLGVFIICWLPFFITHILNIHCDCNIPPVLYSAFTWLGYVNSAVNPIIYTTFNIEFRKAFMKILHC", "experiment": "Dopamine D2 agonistic activity (2 mg/kg) as plasma prolactin level in reserpinized rats", "type": "functional, organism-based", "procedure,_shortened": "(§1)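 Male Sprague-Dawley rats were given reserpine 15 mg/kg ip as an aqueous suspension 18 h before dosing. Compound in 10% ethanol was given ip; controls received saline. Rats were killed 1 h later and blood was allowed to clot. Serum prolactin was measured by NIAMD radioimmunoassay as ng NIAMD-prolactin-PR-1/mL and expressed as percent change versus control.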"}, "[2]": {"biological_target": "D(2) dopamine receptor (Rattus norvegicus) (UniProt P61169)", "experiment": "Dopamine D2 agonistic activity (2 mg/kg) as percent change in prolactin level in reserpinized rats", "type": "functional, organism-based", "procedure,_shortened": "as §1"}, "[3]": {"biological_target": "D(2) dopamine receptor (Rattus norvegicus) (UniProt P61169)", "details": "Plasma"}}}
{"smiles": "CCCN(CCC)CCc1cccc2[nH]ccc12", "values": [{"measurement": "PRL", "setting": "[1]", "value": 5, "unit": "ng/mL"}, {"measurement": "Change", "setting": "[2]", "value": -69, "unit": "%"}]}
{"smiles": "CCCN(CCC)CCc1ccc2cc[nH]c2c1", "values": [{"measurement": "PRL", "setting": "[1]", "value": 51.2, "unit": "ng/mL"}, {"measurement": "Change", "setting": "[2]", "value": 0, "unit": "%"}]}
{"smiles": "CCCN(CCC)CCc1cccc(NC(C)=O)c1", "values": [{"measurement": "PRL", "setting": "[1]", "value": 36.9, "unit": "ng/mL"}, {"measurement": "Change", "setting": "[2]", "value": -19, "unit": "%"}]}
{"smiles": "CCCN(CCC)CCc1cccc(NS(C)(=O)=O)c1", "values": [{"measurement": "PRL", "setting": "[1]", "value": 12.6, "unit": "ng/mL"}, {"measurement": "Change", "setting": "[2]", "value": -76, "unit": "%"}]}
{"smiles": "CCCN(CCC)CCc1cccc(NC(=O)C(F)(F)F)c1", "values": [{"measurement": "PRL", "setting": "[1]", "value": 36.8, "unit": "ng/mL"}, {"measurement": "Change", "setting": "[2]", "value": -21, "unit": "%"}]}
{"smiles": "CCCN(CCC)C1CCc2ccc3[nH]ccc3c2C1", "note": "(configuration not stated)", "values": [{"measurement": "PRL", "setting": "[3]", "value": 3.8, "unit": "ng/mL"}]}
{"smiles": "CCCN(CCC)C1CCc2ccc(NS(C)(=O)=O)cc2C1", "note": "(configuration not stated)", "values": [{"measurement": "PRL", "setting": "[1]", "value": 28.3, "unit": "ng/mL"}, {"measurement": "Change", "setting": "[2]", "value": -41, "unit": "%"}]}
{"smiles": "CCCN(CCC)C1CCc2cc3cc[nH]c3cc2C1", "note": "(configuration not stated)", "values": [{"measurement": "PRL", "setting": "[1]", "value": 30.6, "unit": "ng/mL"}, {"measurement": "Change", "setting": "[2]", "value": -37, "unit": "%"}]}
{"smiles": "CCCN(CCC)C1CCc2ccc(NC(C)=O)cc2C1", "note": "(configuration not stated)", "values": [{"measurement": "PRL", "setting": "[1]", "value": 38.9, "unit": "ng/mL"}, {"measurement": "Change", "setting": "[2]", "value": -19, "unit": "%"}]}
